Results reported in ChEMBL document CHEMBL1140038, “Synthesis and evaluation of indolinyl- and indolylphenylacetylenes as PET imaging agents for beta-amyloid plaques” (Bioorg Med Chem Lett, 2008).
The source made the active and inactive calls. No cut-off for these calls is given here.

Legend:
[1] = target: T1, Amyloid-beta precursor protein (Homo sapiens, UniProt P05067); experiment: Displacement of [125I]IMPY from beta-amyloid plaques in AD patient brain
Outline: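 Competition binding against the radioligand [125I]IMPY (6-iodo-2-(4'-dimethylamino-)phenylimidazo[1,2-a]pyridine). Tissue: homogenates of postmortem AD brain. Reported as Ki.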

[2] = target: T1, Amyloid-beta precursor protein; experiment: Binding affinity to beta-amyloid in gray matter of AD patent brain; format: tissue-based; details: tested as the 18F-labelled form
[3] = Partition coefficient, log P of the compound; format: physicochemical; details: octanol/water
Outline: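 Partition coefficient measured for the HPLC-purified [18F]-radiolabelled ligands at pH 7.4. Reported as log P.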

[4] = Drug level in mouse brain after 2 mins; format: ADME, tissue-based; details: read-out: Drug uptake
Outline: (§1)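 [18F]-labelled ligands, HPLC-purified to >97% radiochemical purity, given by injection to normal mice. Brain radioactivity measured at 2 min, 2 h and 3 h after injection. Expressed as % injected dose per gram of tissue.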

[5] = Drug level in mouse brain after 2 hrs; format: ADME, tissue-based; details: read-out: Drug uptake; outline: as §1
[6] = Drug level in mouse brain after 3 hrs; format: ADME, tissue-based; details: read-out: Drug uptake; outline: as §1

T1 sequence (P05067 whole entry): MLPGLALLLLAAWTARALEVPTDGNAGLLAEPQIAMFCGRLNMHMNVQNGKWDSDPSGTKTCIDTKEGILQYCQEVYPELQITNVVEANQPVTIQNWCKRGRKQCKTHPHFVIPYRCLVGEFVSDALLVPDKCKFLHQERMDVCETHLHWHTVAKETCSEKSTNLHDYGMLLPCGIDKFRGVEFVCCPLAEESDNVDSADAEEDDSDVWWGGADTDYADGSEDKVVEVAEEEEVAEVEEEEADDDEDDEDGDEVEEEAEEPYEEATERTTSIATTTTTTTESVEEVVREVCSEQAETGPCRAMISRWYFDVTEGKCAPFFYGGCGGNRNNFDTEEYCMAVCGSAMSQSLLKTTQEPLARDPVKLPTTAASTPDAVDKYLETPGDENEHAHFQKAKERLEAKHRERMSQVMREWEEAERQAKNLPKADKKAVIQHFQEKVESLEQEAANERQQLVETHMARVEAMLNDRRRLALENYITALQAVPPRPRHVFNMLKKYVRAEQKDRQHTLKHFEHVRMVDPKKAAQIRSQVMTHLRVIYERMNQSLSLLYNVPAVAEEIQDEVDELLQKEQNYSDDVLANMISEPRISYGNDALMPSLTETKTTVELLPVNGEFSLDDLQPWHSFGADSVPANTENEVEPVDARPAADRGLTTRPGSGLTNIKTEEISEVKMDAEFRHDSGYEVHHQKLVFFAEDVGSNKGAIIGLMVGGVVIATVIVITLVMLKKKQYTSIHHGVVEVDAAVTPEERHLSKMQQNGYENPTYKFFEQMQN

Row | Ki [1] | Activity [2] | logP [3] | tissue uptake at 2 min [4] | tissue uptake at 2 h [5] | tissue uptake at 3 h [6] | Compound
1 | 1.5 nM | Active |  |  |  |  | FCCOCCOCCOc1ccc(C#Cc2ccc3[nH]ccc3c2)cc1
2 | 4 nM | Active |  |  |  |  | FCCOCCOCCOc1ccc(C#Cc2ccc3c(c2)CCN3)cc1
3 |  |  | 2.95 | 4.5 %ID/g | 1.71 %ID/g |  | [18F]CCOCCOCCOc1ccc(C#Cc2ccc3c(c2)CCN3)cc1
4 |  |  | 2.56 | 2.43 %ID/g |  | 2.1 %ID/g | [18F]CCOCCOCCOc1ccc(C#Cc2ccc3[nH]ccc3c2)cc1
